Measured values taken from publication PMC2999657 (Biochemistry, 2010).

Assays:
[1] = in dioxane/water; cited from earlier work
[2] = Spontaneous hydrolysis in neutral aqueous buffer; assay type: physicochemical; details: pH 7.5, 25 °C
How it was run: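 Test compounds were diluted from concentrated acetonitrile stocks to ≤5% acetonitrile in 20 mM MOPS, pH 7.5, at 25 °C, and their hydrolysis without enzyme was followed by UV-vis. Full progress curves were fit to a pseudo-first-order equation by nonlinear least squares, and triplicate rate constants were averaged. The clavulanic acid reference (85 μM) was run in 25 mM MOPS, pH 7.5, at 25 °C, read at 260 nm.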

P99 β-lactamase [3] = target: T1, P99 β-lactamase (Enterobacter cloacae, UniProt P05364); test: P99 β-lactamase activity with time after incubation with compound; assay type: biochemical; details: enzyme 0.25 μM, compound 100 μM
T1 sequence (P05364 21-381): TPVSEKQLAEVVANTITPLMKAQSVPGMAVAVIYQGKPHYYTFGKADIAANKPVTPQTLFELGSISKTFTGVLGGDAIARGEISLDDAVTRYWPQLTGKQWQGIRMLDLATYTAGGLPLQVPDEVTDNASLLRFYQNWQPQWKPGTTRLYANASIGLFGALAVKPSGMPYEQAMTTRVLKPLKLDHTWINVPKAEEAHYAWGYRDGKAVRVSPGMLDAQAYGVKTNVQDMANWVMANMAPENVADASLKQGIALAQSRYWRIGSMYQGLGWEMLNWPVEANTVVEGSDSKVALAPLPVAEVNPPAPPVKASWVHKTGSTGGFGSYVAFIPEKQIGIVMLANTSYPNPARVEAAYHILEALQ

class C P99 β-lactamase = class C P99 β-lactamase (Enterobacter cloacae, UniProt P05364); assay type: biochemical; details: steady state turnover by P99 β-lactamase, 20 mM MOPS pH 7.5, 25 °C
class C P99 β-lactamase, sequence (P05364 21-381): as above

[4] = target: class D OXA-1 β-lactamase (Escherichia coli, UniProt P13661); test: OXA-1 β-lactamase hydrolysis and inhibition; assay type: biochemical
class D OXA-1 β-lactamase, sequence (P13661 26-276): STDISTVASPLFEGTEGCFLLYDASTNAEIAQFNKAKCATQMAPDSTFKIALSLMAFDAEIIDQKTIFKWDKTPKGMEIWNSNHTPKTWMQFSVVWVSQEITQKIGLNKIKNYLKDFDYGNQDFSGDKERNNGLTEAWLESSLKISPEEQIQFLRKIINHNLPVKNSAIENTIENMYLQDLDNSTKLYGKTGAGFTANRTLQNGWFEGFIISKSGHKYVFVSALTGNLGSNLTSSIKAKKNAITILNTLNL

[5] = pKa determination by spectrophotometric titration; assay type: physicochemical; details: spectrophotometric titration at 233 nm, 25 °C, ionic strength 1.0
class C ampC β-lactamase = class C ampC β-lactamase (Escherichia coli, UniProt P00811); test: ampC β-lactamase substrate activity; assay type: biochemical
class C ampC β-lactamase, sequence (P00811 20-377): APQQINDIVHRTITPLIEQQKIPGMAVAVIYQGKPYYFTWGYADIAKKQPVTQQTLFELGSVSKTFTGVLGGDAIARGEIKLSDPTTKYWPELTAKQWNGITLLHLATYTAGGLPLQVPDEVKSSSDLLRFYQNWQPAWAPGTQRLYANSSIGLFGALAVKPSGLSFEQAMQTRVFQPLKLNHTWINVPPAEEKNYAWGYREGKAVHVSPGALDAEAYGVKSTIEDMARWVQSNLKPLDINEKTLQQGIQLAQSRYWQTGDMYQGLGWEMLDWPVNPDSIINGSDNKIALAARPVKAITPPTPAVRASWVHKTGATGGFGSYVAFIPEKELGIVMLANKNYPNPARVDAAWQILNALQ

P99 β-lactamase [6] = target: T1, P99 β-lactamase; assay type: biochemical; details: pH range 6.0–9.5, 25 °C, ionic strength 1.0
[7] = target: Streptomyces R61 DD-peptidase (Streptomyces sp., UniProt P15555); test: Hydrolysis in the presence of R61 DD-peptidase; assay type: biochemical; details: enzyme 0.5 μM
Streptomyces R61 DD-peptidase, sequence (P15555 32-406): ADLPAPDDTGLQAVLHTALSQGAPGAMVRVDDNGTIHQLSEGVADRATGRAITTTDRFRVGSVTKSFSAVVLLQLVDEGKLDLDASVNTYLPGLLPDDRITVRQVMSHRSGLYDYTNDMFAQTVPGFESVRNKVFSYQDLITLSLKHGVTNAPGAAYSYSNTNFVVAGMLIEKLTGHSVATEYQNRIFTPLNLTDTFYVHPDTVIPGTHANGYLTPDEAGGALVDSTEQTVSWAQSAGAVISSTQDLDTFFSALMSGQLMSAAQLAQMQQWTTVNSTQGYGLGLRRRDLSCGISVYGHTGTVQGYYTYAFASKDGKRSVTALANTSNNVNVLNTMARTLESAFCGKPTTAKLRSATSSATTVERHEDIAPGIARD

[8] = target: Actinomadura R39 DD-peptidase (Actinomadura sp., UniProt P39045); test: Hydrolysis in the presence of R39 DD-peptidase; assay type: biochemical
Actinomadura R39 DD-peptidase, sequence (P39045 50-538): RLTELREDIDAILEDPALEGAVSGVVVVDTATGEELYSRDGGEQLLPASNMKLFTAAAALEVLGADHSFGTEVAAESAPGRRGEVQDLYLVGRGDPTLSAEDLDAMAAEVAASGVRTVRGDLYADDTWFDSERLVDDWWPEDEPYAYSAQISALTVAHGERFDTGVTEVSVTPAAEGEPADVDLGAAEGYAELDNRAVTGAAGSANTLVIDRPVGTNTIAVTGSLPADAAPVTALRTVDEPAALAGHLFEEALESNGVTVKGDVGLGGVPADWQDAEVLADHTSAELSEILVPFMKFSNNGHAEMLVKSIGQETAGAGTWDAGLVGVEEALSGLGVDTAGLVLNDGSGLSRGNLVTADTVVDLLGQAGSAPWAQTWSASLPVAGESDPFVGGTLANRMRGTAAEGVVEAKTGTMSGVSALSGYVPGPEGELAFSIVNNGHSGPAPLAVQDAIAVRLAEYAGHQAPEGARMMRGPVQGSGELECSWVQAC

O=[N+]([O-])c1ccc(O)cc1 [p-nitrophenol]
pKa [1]: 9.4

O=C(O)[C@H]1/C(=C/CO)O[C@@H]2CC(=O)N21 [clavulanic acid, reference compound]
spontaneous hydrolysis rate constant ([2]; 85 μM in 25 mM MOPS buffer, monitored at 260 nm): 8e-05 s⁻¹

N-(Benzyloxycarbonyl)-O-(1-D-carboxy-ethoxycarbonyl)hydroxylamine [2 (R = CH2Ph, R′=Me)]
enzyme activity against cephalothin with time after mixing (P99 β-lactamase [3]): initial loss of enzyme activity, measured against the good substrate, cephalothin, followed by a slower restoration of activity

O=C(NOC(=O)C(O)Cc1ccccc1)OCc1ccccc1 (stereo not shown) [Compound 8, N-(Benzyloxycarbonyl)-O-(2-hydroxy-3-phenylpropanoyl)hydroxylamine]
Km (class C P99 β-lactamase): 340 ± 60 µM

O=C(NOC(=O)C(O)Cc1ccccc1)OCc1ccccc1 (stereo not shown) [Compound 7, N-(Benzyloxycarbonyl)-O-(2-hydroxy-3-phenylpropanoyl)hydroxylamine]
fast reversible or slow inhibition of the OXA-1 enzyme [4]: no significant fast reversible or slow inhibition
hydrolysis catalyzed by OXA-1 ([4]; 20 mM MOPS, 50 mM NaHCO3, 0.1 % gelatin, pH 7.5): did not catalyze hydrolysis
ksp, rate constant of spontaneous hydrolysis ([2]; 20 mM MOPS): (8.2 ± 0.8) × 10^−5 s^−1
pKa (acidic NH proton) [5]: 7.58 ± 0.03
Km (class C P99 β-lactamase): 71 ± 10 µM
substrate activity with ampC β-lactamase (class C ampC β-lactamase): good substrate
pKa for decreasing activity in pH-rate profile (P99 β-lactamase [6]): 7.6 ± 0.2
substrate activity with R61 DD-peptidase [7]: not substrates
substrate activity with R39 DD-peptidase [8]: not substrates
